Read-outs that look alike come from different tables or passages of the source.

Assay [1] deals with T. gondii RH WT. The assay is described as follows: Immunofluorescence of intracellular T. gondii. The class given is cell-based, Toxoplasma gondii. To be noted: IFA, 24 h, 40 nM FR235222, 1 µM pyrimethamine. In a few lines: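 Confluent HFF monolayers infected with RH tachyzoites with 40 nM test compound, 0.1% DMSO or 1 µM pyrimethamine for 24 h. Fixed/permeabilized 20 min (3% formaldehyde, 0.2% Triton X-100) and blocked with 5% FBS/5% goat serum. Stained with anti-AcH4 antiserum and anti-IMC1 monoclonal (1:1,000), Alexa 568/488 secondaries, and Hoechst 33258 for DNA.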

The subject of assay [2] is T. gondii type II Prugniaud strain. The assay is described as follows: Bradyzoite differentiation, SRS9/P36 expression by IFA. The class given is cell-based, Toxoplasma gondii.
Another assay relates to T. gondii Prugniaud. The assay is described as follows: T. gondii growth in HFF monolayer, [3H]uracil incorporation. It counts as cell-based. To be noted: Toxoplasma gondii, read-out: EC50 (nM ± SD). In a few lines: (§1)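 Confluent human fibroblasts infected with tachyzoites with or without test compound. After 72 h, washed and pulsed with [3H]uracil for 4 h, then washed and solubilized. Acid-precipitable radioactivity counted by liquid scintillation. EC50 by nonlinear regression.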

A further assay relates to T. gondii RH M190D4. Described as above. It counts as cell-based, Toxoplasma gondii. In a few lines: as §1
Assay [3] deals with T. gondii RH WT. Described as above. The class given is cell-based. To be noted: Toxoplasma gondii. In a few lines:
as §1

A further assay deals with HFFs. The assay is described as follows: Mammalian host cell proliferation. To be noted: in vitro, parasites versus HFF cells. The class given is cell-based, human.
For assay [4], the system named is histone H4 acetylation in T. gondii TgHDAC3^T99I resistant line. The assay is described as follows: Immunoblot of histone acetylation in extracellular tachyzoites. It counts as cell-based, Toxoplasma gondii. To be noted: 20 nM FR235222, immunoblot. In general terms: Immunoblotting shows a protein as a band on a membrane.
Another assay concerns N. caninum. Nature of the assay: N. caninum growth in HFF monolayer. It counts as cell-based, Neospora caninum. The following applies: read-out: EC50 (nM ± SD), mean ± SD.
Assay [5] has as its system 20.m00351 mRNA, T. gondii type II Prugniaud strain. Nature of the assay: Semiquantitative RT-PCR of 20.m00351 mRNA. It counts as cell-based, Toxoplasma gondii. To be noted: 40 nM FR235222 for 3 d, n = 3.
Assay [6] has as its system histone H4 acetylation in T. gondii TgHDAC3^T99A resistant line. Nature of the assay: Immunoblot of histone acetylation in extracellular tachyzoites. The class given is cell-based, Toxoplasma gondii. The following applies: 20 nM FR235222, immunoblot.
In the next assay the test system is P. falciparum. Nature of the assay: Antimalarial activity in vitro, P. falciparum intraerythrocytic growth. To be noted: 3D7 chloroquine sensitive, Dd2 chloroquine resistant, Fig. 1 C, n = 4. The class given is cell-based, Plasmodium falciparum. The essentials:
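Drug exposure: 48 h for asynchronous 3D7 and Dd2 cultures, 20 h for plasmion-enriched 3D7 schizonts. Growth was read by […] incorporation, and EC50 was derived by nonlinear regression.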

Assay [7] has as its system histone H4 acetylation in T. gondii RH WT. The assay is described as follows: Immunoblot of histone acetylation in extracellular tachyzoites. The class given is cell-based, Toxoplasma gondii.
Where [8] appears, read: read-out: EC50, T. gondii intracellular growth.
[9] abbreviates: read-out: EC50 (nM ± SD), T. gondii RH M190D4 (FR235222-resistant mutant, TgHDAC3 T99A) in HFF monolayer, [3H]uracil incorporation, mean ± SD.

For `CCc1nc(N)nc(N)c1-c1ccc(Cl)cc1` [Pyrimethamine, pyrimethamine], the “AcH4 signals in nuclei of treated parasites versus DMSO control” value with T. gondii RH WT [1] is reported as “not observed”. In assay [2] (1 µM pyrimethamine, 2–3 d, IFA with anti-P36), the “induction of SRS9/P36” value was “very weak induction”. Moreover, the EC50 with T. gondii Prugniaud was found to be 195 ± 1 nM; in the assay on T. gondii RH M190D4 (Toxoplasma gondii, read-out: EC50 (nM ± SD)), 300 ± 11 nM; in the assay with T. gondii RH WT [3] (read-out: EC50 (nM ± SD), SD) it was 285 ± 61 nM; with T. gondii RH WT [3] (setting [8]) it was 300 nM.
With `O=C(CCCCCN1C(=O)c2cccc3cccc(c23)C1=O)NO` [Scriptaid], the EC50 in the assay on T. gondii RH WT [3] (setting [8]) is 400 nM.
In the case of `CCC(=O)CCCCC[C@@H]1NC(=O)[C@H]2CCCCN2C(=O)[C@H]([C@@H](C)CC)NC(=O)[C@H](Cc2cn(OC)c3ccccc23)NC1=O` [Apicidin, apicidin], in the assay on T. gondii RH M190D4 (setting [9]), the EC50 came to 67 ± 16 nM.
Regarding FR235222, in the assay with T. gondii RH WT [1], the “AcH4 signals in nuclei of treated parasites versus DMSO control” value is “higher”. Also, in assay [2] (40 nM FR235222, 2–3 d, IFA with anti-P36, n = 2), the “parasitic vacuoles expressing SRS9/P36” value is roughly 80%. The “sensitivity of parasites relative to HFF cells” value with HFFs was roughly 10 times. In addition, in assay [4], the “change of AcH4 signals” value is recorded as “remained unchanged”. Moreover, the EC50 came out at 62 ± 5 nM with T. gondii RH M190D4 (setting [9]) and 8 ± 2 nM with N. caninum. In addition, the “20.m00351 mRNA levels” value in [5] is recorded as “accumulated”. Besides, the “increase of AcH4 signals” value in assay [6] was “approximately threefold”; in [7] (WT, 20 nM FR235222, immunoblot), “approximately eightfold”; in assay [7] (extracellular tachyzoites incubated with drug 4 h, immunoblot) it was “approximately eightfold”. Moreover, the “comparison of EC50s on clones 3D7 and Dd2” value in the assay with P. falciparum was “equivalent”. Also, the “acetylation of histones H2B (K12 and K15) and H3K9” value in assay [7] (immunoblot, FR235222 treatment (Fig. S2)) is given as “not affected”.

The values above are taken from publication PMC2715132 (The Journal of Experimental Medicine, 2009).
